Source: ChEMBL document CHEMBL1156486, “Discovery and characterization of a novel inhibitor of matrix metalloprotease-13 that reduces cartilage damage in vivo without joint fibroplasia side effects” (J Biol Chem, 2007)
Values after ≈ are worked out from the molar mass of the structure shown. Active and inactive are the calls of the source. No cut-off for these calls is given here.

Key:
[1] = Solubility in phosphate buffer at pH 6.5; assay type: physicochemical
Neutrophil collagenase = Neutrophil collagenase (Homo sapiens, UniProt P22894); assay: Inhibition of MMP8 catalytic domain
[2] = molecular target: Matrix metalloproteinase-9 (Homo sapiens, UniProt P14780); assay: Inhibition of MMP9
[3] = Plasma concentration in New Zealand white rabbit osteoarthritis model at 30 mg/kg, po twice daily after 5 weeks; assay type: ADME, organism-based, Oryctolagus cuniculus; set-up: dose 30 mg/kg, route oral
[4] = molecular target: T1, Matrix metalloproteinase-17 (Homo sapiens, UniProt Q9ULZ9); assay: Inhibition of MMP17 catalytic domain
T1 sequence (Q9ULZ9 whole entry): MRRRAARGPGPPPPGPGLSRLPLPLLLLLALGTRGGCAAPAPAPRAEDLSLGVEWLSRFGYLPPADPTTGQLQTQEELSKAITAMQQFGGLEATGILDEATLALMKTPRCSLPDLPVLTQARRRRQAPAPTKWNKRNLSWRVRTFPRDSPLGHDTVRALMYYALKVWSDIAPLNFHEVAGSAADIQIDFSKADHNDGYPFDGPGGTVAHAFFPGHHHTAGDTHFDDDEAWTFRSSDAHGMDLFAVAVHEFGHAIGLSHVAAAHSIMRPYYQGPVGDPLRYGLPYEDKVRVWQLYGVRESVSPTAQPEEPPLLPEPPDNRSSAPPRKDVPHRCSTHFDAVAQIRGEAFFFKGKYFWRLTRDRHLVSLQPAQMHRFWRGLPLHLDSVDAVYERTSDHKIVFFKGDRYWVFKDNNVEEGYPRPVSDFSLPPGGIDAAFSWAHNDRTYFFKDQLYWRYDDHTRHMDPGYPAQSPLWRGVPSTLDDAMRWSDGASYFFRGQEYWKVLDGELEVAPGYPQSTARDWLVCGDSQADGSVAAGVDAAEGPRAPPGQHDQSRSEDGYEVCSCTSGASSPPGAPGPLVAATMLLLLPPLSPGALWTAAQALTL
Outline: (§1)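 Buffer: 50 mM Hepes pH 7.0, 10 mM CaCl2, 1 mM DTNB, 0.005% Brij 35, 1% final DMSO. […] Initial rate read as A412 increase at 25 °C. At least triplicate inhibitor titrations. % of control activity fit to a sloped IC50 equation.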

Matrilysin = molecular target: T2, Matrilysin (Homo sapiens, UniProt P09237); assay: Inhibition of MMP7; outline: as §1
T2 sequence (P09237 whole entry): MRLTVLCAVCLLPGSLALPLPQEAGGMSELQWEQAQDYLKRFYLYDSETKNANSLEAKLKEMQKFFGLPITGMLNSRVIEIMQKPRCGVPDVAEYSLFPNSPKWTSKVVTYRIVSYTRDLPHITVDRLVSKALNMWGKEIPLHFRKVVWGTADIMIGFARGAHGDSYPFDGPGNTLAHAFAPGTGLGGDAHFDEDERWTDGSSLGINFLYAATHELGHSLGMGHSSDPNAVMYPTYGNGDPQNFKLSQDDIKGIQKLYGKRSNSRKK

Rattus norvegicus [5] = assay: Toxicity in Sprague-Dawley rat model of musculoskeletal syndrome side effect assessed as induction of joint fibroplasia at 2000 mg/kg/day, po after 14 days; assay type: organism-based; set-up: route oral; settings: in vivo, 336 h
Outline: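 Sprague-Dawley rats (6/sex) given vehicle or 2000 mg/kg/day orally for 14 days; a non-selective hydroxamate MMP inhibitor at 2000 mg/kg/day as positive control. Calcaneon tendon and femorotibial, tibiotarsal, humeroradial joints taken bilaterally; femorotibial joints formalin-fixed, decalcified, H&E-stained, examined by light microscopy for fibroplasia.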

[6] = AUC (0 to 24 hrs) in Sprague-Dawley rat model of musculoskeletal syndrome side effect at 2000 mg/kg/day, po after 14 days; assay type: ADME, organism-based; set-up: time < 24 hr, dose 2000 mg/kg/day, route oral; settings: in vivo
[7] = molecular target: Matrix metalloproteinase-14 (Homo sapiens, UniProt P50281); assay: Inhibition of MMP14 catalytic domain; outline: as §1
[8] = molecular target: 72 kDa type IV collagenase (Homo sapiens, UniProt P08253); assay: Inhibition of MMP2
[9] = Solubility in phosphate buffer at pH 7.5; assay type: physicochemical
Interstitial collagenase = molecular target: T3, Interstitial collagenase (Homo sapiens, UniProt P03956); assay: Inhibition of MMP1
T3 sequence (P03956 whole entry): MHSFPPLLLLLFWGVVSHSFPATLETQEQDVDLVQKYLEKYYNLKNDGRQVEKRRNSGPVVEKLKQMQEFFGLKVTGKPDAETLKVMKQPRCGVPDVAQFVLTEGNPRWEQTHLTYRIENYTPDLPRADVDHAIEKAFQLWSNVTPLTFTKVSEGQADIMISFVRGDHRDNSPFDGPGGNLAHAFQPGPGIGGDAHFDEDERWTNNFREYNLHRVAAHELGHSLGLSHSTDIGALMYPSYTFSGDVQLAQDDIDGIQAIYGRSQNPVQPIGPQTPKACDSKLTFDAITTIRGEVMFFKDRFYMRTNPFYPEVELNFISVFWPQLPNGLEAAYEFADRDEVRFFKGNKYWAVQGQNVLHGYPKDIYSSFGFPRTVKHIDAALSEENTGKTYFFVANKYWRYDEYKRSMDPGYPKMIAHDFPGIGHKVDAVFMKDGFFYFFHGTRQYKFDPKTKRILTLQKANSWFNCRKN

Oryctolagus cuniculus [10] = assay: Inhibition of cartilage damage in New Zealand white rabbit osteoarthritis model assessed as reduction of cartilage lesion on tibial plateau at 30 mg/kg, po twice daily after 5 weeks relative to control; assay type: functional; set-up: scale not given: the % may be the effect or the level left
Outline: (§2)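 Oral dosing 30 mg/kg or vehicle twice daily from day 1 post-op for 5 weeks. Joints removed, stained with India ink; two-dimensional lesion areas on tibial plateaus and femoral condyles measured; means ± S.E., compared to vehicle.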

[11] = AUC (0 to 24 hrs) in New Zealand white rabbit osteoarthritis model at 30 mg/kg, po twice daily after 5 weeks; assay type: ADME, organism-based, Oryctolagus cuniculus; set-up: time < 24 hr, dose 30 mg/kg, route oral; settings: in vivo
[12] = molecular target: Macrophage metalloelastase (Homo sapiens, UniProt P39900); assay: Inhibition of MMP12 catalytic domain; outline: as §1
Rattus norvegicus [13] = assay: Inhibition of human MMP13-induced type 2 collagen degradation in rat cartilage damage model assessed as type2 collagen neoepitope biomarker level at 0.1 mg/kg, po by enzyme-linked immunosorbent assay; assay type: functional, organism-based; set-up: dose 0.1 mg/kg
Outline: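 Rats (12 per group) dosed orally with vehicle or various doses; 3 h later knees injected intra-articularly with 12 µg activated full-length human MMP13. Sacrifice 2 h after injection; synovial space lavaged twice with 80 µl saline. Type II collagen neoepitope in lavage quantified by ELISA.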

[14] = molecular target: T4, A disintegrin and metalloproteinase with thrombospondin motifs 5 (Homo sapiens, UniProt Q9UNA0); assay: Inhibition of human ADAMTS5 assessed as cleavage of aggrecan substrate
T4 sequence (Q9UNA0 whole entry): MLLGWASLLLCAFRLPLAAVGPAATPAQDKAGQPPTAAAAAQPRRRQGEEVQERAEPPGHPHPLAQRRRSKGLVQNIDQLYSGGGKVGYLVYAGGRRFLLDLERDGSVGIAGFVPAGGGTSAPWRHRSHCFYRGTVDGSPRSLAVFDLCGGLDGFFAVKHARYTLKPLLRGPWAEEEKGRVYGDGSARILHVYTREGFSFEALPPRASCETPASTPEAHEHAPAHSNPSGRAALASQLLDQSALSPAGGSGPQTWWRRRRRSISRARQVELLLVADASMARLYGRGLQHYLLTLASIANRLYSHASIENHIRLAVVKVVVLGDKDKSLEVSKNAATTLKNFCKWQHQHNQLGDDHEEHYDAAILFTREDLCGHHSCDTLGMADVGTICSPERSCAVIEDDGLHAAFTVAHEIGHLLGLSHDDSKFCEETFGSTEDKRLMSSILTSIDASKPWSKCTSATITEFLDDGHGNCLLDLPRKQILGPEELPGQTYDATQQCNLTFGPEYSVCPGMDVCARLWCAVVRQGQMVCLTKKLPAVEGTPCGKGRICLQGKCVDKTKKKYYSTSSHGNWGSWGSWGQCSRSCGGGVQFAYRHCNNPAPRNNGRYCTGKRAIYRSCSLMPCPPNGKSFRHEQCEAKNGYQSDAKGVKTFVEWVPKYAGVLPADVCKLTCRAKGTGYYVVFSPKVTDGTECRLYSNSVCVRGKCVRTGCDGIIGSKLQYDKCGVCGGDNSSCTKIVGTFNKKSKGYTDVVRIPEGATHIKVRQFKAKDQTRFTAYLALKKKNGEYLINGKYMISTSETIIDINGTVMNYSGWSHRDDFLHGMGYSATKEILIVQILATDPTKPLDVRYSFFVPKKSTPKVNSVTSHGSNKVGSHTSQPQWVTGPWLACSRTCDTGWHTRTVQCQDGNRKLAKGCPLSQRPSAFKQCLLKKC
Outline: (§3)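 Isolated human enzyme with native aggrecan as substrate. Cleavage quantified using the BC-3 neoepitope antibody.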

[15] = Solubility in phosphate buffer at pH 6; assay type: physicochemical
Oryctolagus cuniculus [16] = assay: Inhibition of cartilage damage in New Zealand white rabbit osteoarthritis model assessed as reduction of cartilage lesion on femoral condyles at 30 mg/kg, po twice daily after 5 weeks relative to control; assay type: functional, Condyle; set-up: scale not given: the % may be the effect or the level left; outline: as §2
Cartilage tissue = assay: Inhibition of IL1alpha and oncostatin M-stimulated hydroxyproline release from bovine nasal cartilage; assay type: functional, tissue-based; settings: Bos taurus
Outline: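 Bovine nasal cartilage explants (1 × 3 mm, 9 per group) cultured 2 weeks with interleukin-1 (50 ng/ml) plus oncostatin M (50 ng/ml), with vehicle or up to 10 µM inhibitor. Medium refreshed twice weekly and pooled for hydroxyproline assay; remaining cartilage papain-digested and its hydroxyproline measured. IC50 taken from a plot of inhibition of cartilage degradation; means ± S.E.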

Stromelysin-1 = Stromelysin-1 (Homo sapiens, UniProt P08254); assay: Inhibition of MMP3 catalytic domain; outline: as §1
[17] = Drug level in Sprague-Dawley rat model of musculoskeletal syndrome side effect at 2000 mg/kg/day, po after 14 days; assay type: ADME, organism-based; set-up: route oral; settings: in vivo
[18] = molecular target: T5, A disintegrin and metalloproteinase with thrombospondin motifs 4 (Homo sapiens, UniProt O75173); assay: Inhibition of human ADAMTS4 assessed as cleavage of aggrecan substrate; outline: as §3
T5 sequence (O75173 whole entry): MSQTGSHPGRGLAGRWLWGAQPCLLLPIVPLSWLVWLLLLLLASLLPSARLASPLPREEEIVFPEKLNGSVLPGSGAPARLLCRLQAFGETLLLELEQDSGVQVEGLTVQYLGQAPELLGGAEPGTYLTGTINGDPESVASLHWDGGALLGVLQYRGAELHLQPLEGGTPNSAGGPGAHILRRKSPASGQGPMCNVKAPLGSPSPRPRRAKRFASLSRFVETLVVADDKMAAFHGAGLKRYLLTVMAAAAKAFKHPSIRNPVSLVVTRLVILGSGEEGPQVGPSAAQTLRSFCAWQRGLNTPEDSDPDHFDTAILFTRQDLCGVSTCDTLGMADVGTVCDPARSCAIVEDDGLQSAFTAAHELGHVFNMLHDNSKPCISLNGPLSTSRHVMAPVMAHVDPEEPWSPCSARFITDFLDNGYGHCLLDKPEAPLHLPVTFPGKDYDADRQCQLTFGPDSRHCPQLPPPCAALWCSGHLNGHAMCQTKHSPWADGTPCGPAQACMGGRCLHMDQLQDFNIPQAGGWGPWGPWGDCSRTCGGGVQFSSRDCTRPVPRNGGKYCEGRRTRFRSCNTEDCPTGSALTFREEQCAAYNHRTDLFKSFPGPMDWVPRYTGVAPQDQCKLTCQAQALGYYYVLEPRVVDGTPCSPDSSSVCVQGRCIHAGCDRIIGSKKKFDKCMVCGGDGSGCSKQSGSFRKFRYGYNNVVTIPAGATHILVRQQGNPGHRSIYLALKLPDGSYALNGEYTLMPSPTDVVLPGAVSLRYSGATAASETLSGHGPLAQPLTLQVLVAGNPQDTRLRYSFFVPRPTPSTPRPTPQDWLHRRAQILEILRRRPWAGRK

Collagenase 3 = Collagenase 3 (Homo sapiens, UniProt P45452)
[19] = system: O=C(OCc1ccccc1)c1cn2c(=O)n(Cc3ccccc3)c(=O)cc2s1; settings: Homo sapiens

Sequence of Macrophage metalloelastase (P39900 whole entry, the tested form may be a part): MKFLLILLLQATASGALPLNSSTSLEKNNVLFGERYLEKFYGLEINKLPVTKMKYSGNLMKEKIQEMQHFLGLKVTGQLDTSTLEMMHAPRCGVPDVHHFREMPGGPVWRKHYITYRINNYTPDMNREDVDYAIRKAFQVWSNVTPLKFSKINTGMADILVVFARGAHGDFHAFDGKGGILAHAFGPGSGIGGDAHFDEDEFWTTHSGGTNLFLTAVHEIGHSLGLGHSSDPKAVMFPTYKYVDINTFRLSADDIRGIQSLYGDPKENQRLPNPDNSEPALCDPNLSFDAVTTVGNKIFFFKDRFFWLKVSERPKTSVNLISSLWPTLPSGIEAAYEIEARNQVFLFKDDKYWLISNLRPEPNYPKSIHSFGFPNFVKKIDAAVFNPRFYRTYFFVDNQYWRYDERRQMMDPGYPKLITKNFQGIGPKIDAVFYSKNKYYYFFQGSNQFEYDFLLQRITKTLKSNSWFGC
Sequence of Stromelysin-1 (P08254 whole entry, the tested form may be a part): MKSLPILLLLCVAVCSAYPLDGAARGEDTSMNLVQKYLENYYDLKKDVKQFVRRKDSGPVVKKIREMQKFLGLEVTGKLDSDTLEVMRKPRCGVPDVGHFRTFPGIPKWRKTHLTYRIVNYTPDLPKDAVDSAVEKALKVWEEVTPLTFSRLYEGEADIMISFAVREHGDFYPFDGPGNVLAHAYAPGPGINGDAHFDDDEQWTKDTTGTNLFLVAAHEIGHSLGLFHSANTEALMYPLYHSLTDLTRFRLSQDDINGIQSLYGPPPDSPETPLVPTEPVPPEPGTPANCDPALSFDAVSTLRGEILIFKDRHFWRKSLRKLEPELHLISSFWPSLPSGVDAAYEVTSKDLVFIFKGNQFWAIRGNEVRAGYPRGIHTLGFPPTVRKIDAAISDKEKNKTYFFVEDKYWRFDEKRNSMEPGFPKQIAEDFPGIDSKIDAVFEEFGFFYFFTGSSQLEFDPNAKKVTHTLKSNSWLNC
Sequence of Matrix metalloproteinase-9 (P14780 whole entry): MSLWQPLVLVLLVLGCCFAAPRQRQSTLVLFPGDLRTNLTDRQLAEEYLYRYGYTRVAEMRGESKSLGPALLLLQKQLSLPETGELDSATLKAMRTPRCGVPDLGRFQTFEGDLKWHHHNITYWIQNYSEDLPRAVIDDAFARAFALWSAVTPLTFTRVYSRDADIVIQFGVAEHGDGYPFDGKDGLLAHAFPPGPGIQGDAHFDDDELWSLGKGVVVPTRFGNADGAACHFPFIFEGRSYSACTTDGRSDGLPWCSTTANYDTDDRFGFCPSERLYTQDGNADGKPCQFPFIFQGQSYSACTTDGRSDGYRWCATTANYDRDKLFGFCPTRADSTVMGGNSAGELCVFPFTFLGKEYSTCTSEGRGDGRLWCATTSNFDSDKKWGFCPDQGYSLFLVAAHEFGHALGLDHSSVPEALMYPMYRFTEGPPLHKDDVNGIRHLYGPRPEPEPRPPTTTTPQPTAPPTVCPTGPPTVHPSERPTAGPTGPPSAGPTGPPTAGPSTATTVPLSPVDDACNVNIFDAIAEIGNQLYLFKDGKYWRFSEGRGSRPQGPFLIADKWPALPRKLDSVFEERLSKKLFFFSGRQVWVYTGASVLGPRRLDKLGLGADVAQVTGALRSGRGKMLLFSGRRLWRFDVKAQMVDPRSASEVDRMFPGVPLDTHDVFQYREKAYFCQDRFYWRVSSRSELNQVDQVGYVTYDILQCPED
Sequence of 72 kDa type IV collagenase (P08253 whole entry): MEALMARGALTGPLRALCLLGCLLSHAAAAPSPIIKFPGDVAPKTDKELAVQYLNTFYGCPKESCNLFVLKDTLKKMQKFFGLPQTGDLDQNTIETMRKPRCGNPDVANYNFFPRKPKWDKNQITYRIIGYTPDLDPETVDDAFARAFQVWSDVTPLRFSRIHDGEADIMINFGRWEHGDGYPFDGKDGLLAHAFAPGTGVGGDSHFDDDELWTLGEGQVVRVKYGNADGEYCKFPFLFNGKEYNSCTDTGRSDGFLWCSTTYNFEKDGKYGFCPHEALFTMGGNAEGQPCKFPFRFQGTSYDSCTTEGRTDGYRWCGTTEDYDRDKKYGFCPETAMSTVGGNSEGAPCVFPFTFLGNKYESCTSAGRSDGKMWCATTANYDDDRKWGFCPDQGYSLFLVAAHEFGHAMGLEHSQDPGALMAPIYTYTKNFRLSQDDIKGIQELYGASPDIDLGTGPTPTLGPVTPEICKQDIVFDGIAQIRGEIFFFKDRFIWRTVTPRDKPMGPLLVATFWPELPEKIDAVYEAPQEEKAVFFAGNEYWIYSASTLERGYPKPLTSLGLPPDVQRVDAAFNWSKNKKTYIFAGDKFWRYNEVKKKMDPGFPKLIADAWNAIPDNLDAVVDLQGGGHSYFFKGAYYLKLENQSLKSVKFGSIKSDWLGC
Sequence of Neutrophil collagenase (P22894 whole entry, the tested form may be a part): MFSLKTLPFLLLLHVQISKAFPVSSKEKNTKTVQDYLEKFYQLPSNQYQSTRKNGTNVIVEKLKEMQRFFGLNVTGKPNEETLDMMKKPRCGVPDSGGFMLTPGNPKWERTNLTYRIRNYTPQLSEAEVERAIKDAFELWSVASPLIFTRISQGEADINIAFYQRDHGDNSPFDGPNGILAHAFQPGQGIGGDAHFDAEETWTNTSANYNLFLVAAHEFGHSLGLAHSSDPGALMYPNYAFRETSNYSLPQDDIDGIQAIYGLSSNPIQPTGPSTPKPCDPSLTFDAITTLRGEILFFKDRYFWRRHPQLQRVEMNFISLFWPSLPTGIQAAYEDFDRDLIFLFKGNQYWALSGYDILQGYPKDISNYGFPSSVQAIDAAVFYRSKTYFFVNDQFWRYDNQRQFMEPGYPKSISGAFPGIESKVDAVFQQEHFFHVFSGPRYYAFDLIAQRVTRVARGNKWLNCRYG

Compound | IC50 (Neutrophil collagenase) [µM] | IC50 [2] [µM] | IC50 [4] [µM] | IC50 (Matrilysin) [µM] | IC50 [7] [µM] | IC50 [8] [µM] | IC50 (Interstitial collagenase) [µM] | IC50 [12] [µM] | IC50 (Stromelysin-1) [µM] | Activity (Rattus norvegicus [5]) | AUC at 336 h [17] [µg·h/mL] | other results
CNC(=O)[C@H](Cc1c[nH]c2ccccc12)NC(=O)[C@@H](CC(=O)NO)CC(C)C [ILOMASTAT] |  |  | 0.0034 | 0.033 | 0.0047 |  |  | 0.0051 | 0.007 |  |  | IC50 (Collagenase 3): 0.0052 µM
CC(C)[C@@H](NS(=O)(=O)c1ccc(-c2ccc(Br)cc2)cc1)C(=O)NO |  |  |  |  |  |  |  |  |  | Toxic | 94 | 
Collagenase 3 (Homo sapiens) (from UniProt P45452) |  |  |  |  |  |  |  |  |  |  |  | Km [19]: 48 µM

More lines, main results first:

IC50 (Neutrophil collagenase) [µM] | IC50 [2] [µM] | IC50 [4] [µM] | IC50 (Matrilysin) [µM] | IC50 [7] [µM] | IC50 [8] [µM] | IC50 (Interstitial collagenase) [µM] | IC50 [12] [µM] | IC50 (Stromelysin-1) [µM] | Compound | Activity (Rattus norvegicus [5]) | AUC at 336 h [17] [µg·h/mL] | other results
> 100 | > 100 | > 30 | > 30 | > 30 | > 30 | > 30 | > 100 | > 30 | Cn1c(=O)n(Cc2ccc(C(=O)O)cc2)c(=O)c2cc(C#CCc3ccccc3)ccc21 | Non-toxic | 30 | solubility [1]: < 3 µM; AUC at 840 h [3]: 200 µg·h/mL; AUC at 24 h [6]: 1010 µg·h/mL; solubility [9]: < 3 µM; Activity (Oryctolagus cuniculus [10]): 68%; AUC at 24 h [11]: 6 µg·h/mL; Activity (Rattus norvegicus [13]): Active; IC50 [14]: > 25 µM; solubility [15]: 20 µM (≈ 8.49 µg/mL); Activity (Oryctolagus cuniculus [16]): 51%; IC50 (Cartilage tissue): 1.3 µM; IC50 [18]: > 25 µM
> 100 | > 100 | > 100 | > 100 | > 100 | > 100 | > 100 | > 100 | > 100 | O=C(OCc1ccccc1)c1cn2c(=O)n(Cc3ccccc3)c(=O)cc2s1 |  |  | 
